Hits are enriched below; roughly 2.2% of the tested compounds scored in any of these assays.
M5 ag = CHRM5 agonism in calcium assay | CHO-K1 hM5 cells, Fluo-8 calcium fluorescence; 0% DMSO wells, 100% maximal acetylcholine response | activation, % at 3 µM | AID 624037 | P08912 | actives 0.19% (n = 360,000);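 active = activation above the run's mean over test compounds plus 3 SD, cut at about 23% in these data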;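 note: signal is peak over basal fluorescence ratio across the kinetic read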
CHRM1 antagonist = blocks human M1 muscarinic receptor; CHO-K1 hM1, Fluo-8 calcium fluorescence, ACh EC80 antagonist; inhibition, % at 3 µM; actives 1.3% (n = 360,000); AID 588852;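 active = percent inhibition above its own plate's cutoff, namely the mean of that plate's compound wells plus 3 SD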;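 note: peak over basal fluorescence ratio during 140 s after agonist addition; 0% = ACh EC80 plus DMSO and 100% = DMSO alone without agonist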
Target sequence (P11229 whole entry, looked up): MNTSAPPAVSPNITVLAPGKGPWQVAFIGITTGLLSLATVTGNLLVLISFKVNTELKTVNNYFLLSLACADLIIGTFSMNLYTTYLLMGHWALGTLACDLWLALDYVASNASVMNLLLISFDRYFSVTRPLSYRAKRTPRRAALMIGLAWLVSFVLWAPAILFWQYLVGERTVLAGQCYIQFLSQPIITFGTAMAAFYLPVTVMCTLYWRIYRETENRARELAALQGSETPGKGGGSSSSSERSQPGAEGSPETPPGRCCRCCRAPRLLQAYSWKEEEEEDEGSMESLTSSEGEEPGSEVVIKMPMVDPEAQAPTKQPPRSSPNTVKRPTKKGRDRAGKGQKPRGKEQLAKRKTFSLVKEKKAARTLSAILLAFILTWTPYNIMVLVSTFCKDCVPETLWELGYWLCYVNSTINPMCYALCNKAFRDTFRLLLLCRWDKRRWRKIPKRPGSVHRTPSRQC
M1 PAM = potentiates human M1 receptor response to acetylcholine. actives 0.088% (n = 360,000). activation, % at 3 µM. CHO-K1 hM1, Fluo-8 calcium fluorescence, ACh EC20; 0% = ACh EC20, 100% = maximal ACh. AID 588819; in the data active = activation above about 19%, passing the limit was not always enough
M5 antag = antagonists of human muscarinic M5 receptor (CHRM5); P08912; CHO-hM5 cells, Fluo-8 calcium fluorescence, ACh EC80; actives 0.59% (n = 360,000); inhibition, % at 3 µM;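 active = inhibition above a per-plate cutoff, the mean of that plate's test compounds plus 3 SD, cut at about 27% in these data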;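 note: 0% = acetylcholine EC80 with DMSO and 100% = DMSO without agonist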
M5 PAM = CHRM5 positive allosteric modulation; activation, % at 3 µM; CHO-K1 hM5, Fluo-8 calcium, ACh EC20 PAM; 0% = ACh EC20, 100% = ACh EC100; P08912; actives 0.3% (n = 360,000);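 active = activation above the run cutoff, the mean activation of all test compounds plus 3 SD, cut at about 18% in these data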
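Measured by: Fluo-8 calcium fluorescence; material: human M5 receptor in CHO-K1 cells; schedule: Post-acetylcholine fluorescence recording 140 s; benchmarks: low control EC20 acetylcholine (0%), high control EC100 acetylcholine (100%); read-out: Max/basal fluorescence ratio as % of EC20–EC100 ACh window; compound: single dose, 3 µM nominal final test concentration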
M1 ag = human M1 muscarinic receptor agonism; CHO-K1 hM1, Fluo-8 calcium fluorescence, agonist mode; 0% DMSO, 100% acetylcholine EC100; actives 0.33% (n = 360,000); P11229; activation, % at 3 µM;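 active = activation above the run's mean compound activation plus 3 SD, cut at about 16% in these data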;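 note: peak over basal fluorescence ratio within a 140 s kinetic read after compound addition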
An asterisk follows results filed as active; . = no result given.

SMILES	M5 ag	CHRM1 antagonist	M1 PAM	M5 antag	M5 PAM	M1 ag
CN(c1ccc(F)cc1)S(=O)(=O)c1ccc(Cl)c(C(=O)Nc2ccncc2)c1	3	34*	-18	11	-16	0
COC(=O)c1c(NC(=O)c2ccccc2)sc2c1CC(C)(C)NC2(C)C	0	-1	0	0	-8	-5
O=S(=O)(Nc1nnc(C2CC2)s1)c1ccccc1	-4	-16	10	3	-4	-4
Cc1cc([N+](=O)[O-])nn1CCCC(=O)Nc1c(C)n(C)n(-c2ccccc2)c1=O	-18	31*	-14	13	-14	-4
C=CC1CN2CCC1CC2C(O)c1ccnc2ccc(OC)cc12 (stereo unspecified)	-1	-1	4	11	-2	-8
O=C(Cc1cccc(NC(=O)C2CCCN(C(=O)C3CC3)C2)c1)Nc1cccc(C(=O)N2CCOCC2)c1 (stereo unspecified)	1	-6	5	11	-6	-1
Cc1ccc(OCC(=O)Nc2ccc3c(c2)OC(F)(F)O3)c([N+](=O)[O-])n1	-1	49*	-27	5	0	-14
C=CC[C@@H](CC(=O)N(CCO)Cc1ccccc1)C(=O)NC[C@H](OC(=O)[C@@H](CC=C)Cc1ccc(F)cc1)c1ccccc1	1	34*	-17	13	-39	-1
NCCC(=O)N1c2ccccc2Sc2ccc(Cl)cc21	-20	91*	-30	61*	-33	-8
O=c1cc2oc3cc(O)c(O)cc3c(-c3ccccc3O)c-2cc1O	10	10	-10	14	-7	26*
Cc1cccc(OC2(c3ccccc3)OC(=O)c3ccccc32)c1C (stereo unspecified)	-3	36*	-19	12	-14	-10
Cc1ccc(-c2csc(NCCn3c(C)nc4cc(C(F)(F)F)ccc43)n2)cc1	0	1	3	8	-1	-4
CC(C)(C)c1ccc(C(=O)N2CCCC2c2cccs2)cc1 (stereo unspecified)	1	-4	-1	6	-1	0
CCOC(=O)Cn1c2c(c(=N)c3ccccc31)CCC2	-2	20	-4	5	19*	-4
CCOC(=O)N1CCN(C2CC(=O)N(c3ccc(C)cc3)C2=O)CC1 (stereo unspecified)	-2	-19	5	1	-5	-1
NC(=O)c1ccccc1NC(=O)COc1ccc2c(c1)OCO2	0	-6	8	6	-3	0
CC(C)(C)[C@@H]1CCC(=O)N(CC[C@H](Sc2ccc(Br)cc2)c2ccccc2)CC1	-4	-4	2	6	-2	-4
COc1cc(/C=C2/SC(=S)N(Cc3ccccc3)C2=O)cc(Cl)c1O	8	23	-4	33*	-5	25*
Cc1ccc(O)c([C@H](CCN(C(C)C)C(C)C)c2ccccc2)c1	0	100*	-27	99*	-18	-8
COc1ccc(NS(=O)(=O)c2ccc(C(=O)N3CCC(C)CC3)cc2)cc1	39*	18	-17	13	-21	36*
NC(=O)COc1ccccc1/C=C1/SC(=O)N(CC(=O)N2CCc3ccccc3C2)C1=O	0	-5	-5	8	-17	-1
COCCN(C(=O)COC(=O)c1cccs1)c1c(N)n(Cc2ccccc2)c(=O)[nH]c1=O	-3	-10	6	-7	2	-2
COc1ccc2occ(C(=O)c3coc4ccc(O)c(CN(C)C)c34)c2c1	3	20*	-12	12	-10	-2
O=C(c1ccco1)N1CCN(c2ccc(Cl)c(Cl)c2)CC1	6	33*	-14	8	-7	-3
COc1ccc(CN(CC(=O)NCc2ccc3c(c2)OCO3)C(=O)c2csnn2)cc1	-2	-3	-1	2	0	4
c1ccc(-c2ccccc2OCCCN2CCCCCC2)cc1	-7	21	-26	23	-15	-9
C=CCNC(=S)Nc1ccccc1-c1nnc2n1CCCCC2	-9	16	-15	30*	-16	-12
CCC(c1nc2ccccc2[nH]1)n1c(=O)c(-c2cccnc2)nc2ccccc21 (stereo unspecified)	0	.	.	2	2	.
O=C(C[C@@H]1C/C=C/CC[C@@H](Cc2ccc(F)cc2)C(=O)O[C@@H](c2ccccc2)CNC1=O)NCCO	1	22	-12	31*	-26	-5

Assay outcomes deposited in PubChem BioAssay by The Scripps Research Institute Molecular Screening Center.
